Compound activity (PubChem)
RGS4 pot – potentiators or activators of RGS4 | HEK293 M3R/inducible RGS4, carbachol calcium flux Fluo4; active compounds read low | 0.92% of 310,000 active | B-score at 10 µM;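 active means B-score of the integrated calcium signal more than 4 SD below the library mean, with starting fluorescence not abnormally high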;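 further: negative B-score means reduced calcium response which marks RGS4 activation or potentiation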
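Assay system: Inducible-RGS4 HEK293 cells carrying M3 receptor | Schedule: Compound preincubation 20 min at room temperature before agonist | Signal: Kinetic calcium fluorescence imaging with Fluo4-AM dye, 2 µM | Read-out basis: B score from integrated fluorescence ratio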
MrgX1 ag – human MrgX1 receptor agonism, primary screen; 0.44% of 310,000 active; Q96LB2; B-score at 10 µM; MrgX1-HEK293 cells, Fluo-4 calcium fluorescence, agonist mode; active compounds read high;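 active means calcium response B-score plate-corrected fluorescence ratio at least 3 library SD, with starting fluorescence B-score inside 5 SD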
Target sequence (Q96LB2 whole entry, looked up): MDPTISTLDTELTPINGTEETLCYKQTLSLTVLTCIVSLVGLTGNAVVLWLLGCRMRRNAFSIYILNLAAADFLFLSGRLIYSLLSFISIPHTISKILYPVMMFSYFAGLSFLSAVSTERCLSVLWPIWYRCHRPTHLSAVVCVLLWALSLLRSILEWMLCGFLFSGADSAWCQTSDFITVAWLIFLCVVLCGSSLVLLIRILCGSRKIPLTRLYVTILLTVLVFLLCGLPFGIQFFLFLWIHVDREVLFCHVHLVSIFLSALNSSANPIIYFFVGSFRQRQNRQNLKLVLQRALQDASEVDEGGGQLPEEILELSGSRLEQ
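System: HEK293 cells stably expressing human MrgX1 receptor; Dosing: test compound in the initial addition of three; Schedule: overnight plating, then 30 min 37 °C plus 30 min room-temperature dye loading; Detection: kinetic calcium dye fluorescence, Fluo-4 NW; Controls: per-plate positive and negative controls for Z′ factor.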
MrgX1 antagonist – antagonists of human MrgX1 receptor. AID 588676. B-score at 10 µM. MRGX1-HEK293 calcium flux, Fluo-4, BAM8-22 antagonism; active compounds read low. 1.3% of 310,000 active;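 active means calcium-response B-score plate-corrected more than 3 library SD below zero, starting fluorescence within 5 deviations, no agonist response on first addition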;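 further: peak minus trough fluorescence over baseline after final BAM8-22 challenge near maximal dose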
MrgX1 allo act – human MrgX1 positive allosteric modulation, primary screen. Q96LB2. MrgX1-HEK293, Fluo-4 calcium flux, FDSS; active compounds read high. B-score at 10 µM. 0.63% of 310,000 active;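 active means plate-corrected calcium response at least 3 library SD above typical, normal starting fluorescence, not activating the receptor alone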;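 further: compound read alongside a low EC10 to EC30 dose of BAM8-22 agonist; peak minus trough fluorescence over baseline measured at the second addition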
RGS4 block – inhibitors of human RGS4. P49798. HEK293 M3R/RGS4 inducible, Fluo-4 calcium flux; active compounds read high; triggered by carbachol at its EC20. 0.45% of 310,000 active. B-score at 10 µM;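 active means B-score, a plate-corrected calcium signal, over three deviations above library mean, with baseline fluorescence within five deviations of library mean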;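 further: RGS4 expression induced by doxycycline in cells with stable M3 receptor; B-score is computed from the integrated fluorescence ratio over baseline after carbachol; higher B-score means a larger calcium signal and so more RGS4 inhibition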
Target sequence (P49798 whole entry, looked up): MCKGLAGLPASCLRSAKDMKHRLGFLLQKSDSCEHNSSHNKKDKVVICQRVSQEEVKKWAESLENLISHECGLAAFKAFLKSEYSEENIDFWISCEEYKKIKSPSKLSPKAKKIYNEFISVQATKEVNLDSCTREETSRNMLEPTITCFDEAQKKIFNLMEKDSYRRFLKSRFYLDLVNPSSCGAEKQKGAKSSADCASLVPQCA
* hit, by the source's call; i = inactive; / = not tested or not shown. Only some compounds are listed: those with a hit (about 3.5% of all), similar ones and a draw of the others.

SMILES | RGS4 pot | MrgX1 ag | MrgX1 antagonist | MrgX1 allo act | RGS4 block
CCCCCCCCCCCCCCCC[N+](C)(C)CC | i | i | -5.3* | i | i
CC(=O)C(/C=N/c1cc(-c2ccc(C)cc2)nn1-c1ccccc1)=C(\C)O | i | i | i | i | i
CCOC(=O)c1c(NC(=O)CSc2nnc(-c3ccccc3)n2CC)sc(C(C)=O)c1C | i | i | i | i | i
Cc1nn(C)cc1S(=O)(=O)N1CCN(c2ccccc2F)CC1 | i | i | i | i | i
O=S(=O)(c1cc(Cl)ccc1Cl)N1CC2CCCN2c2ccc(C(F)(F)F)cc21 (stereo not given) | -7.1* | i | i | i | i
COc1cc(/C=C2\C(=N)N3N=C(S(C)(=O)=O)SC3=NC2=O)ccc1OCCOc1ccccc1C | i | i | i | i | i
O=C(NC(=S)NC1CC1)c1cccnc1 | i | i | -4.7* | i | i
CC(=O)Nc1ccc(S(=O)(=O)NNC(=O)c2sc(=S)n(C)c2C)cc1 | i | i | -4.6* | i | i
Cc1ccc(Nc2nc(N)c([N+](=O)[O-])c(NCCO)n2)cc1 | i | i | i | 8* | i
CCOc1ccc(CCNC(=O)CN2CCN(Cc3ccccc3C)C2=O)cc1OCC | i | i | i | i | i
CCN(CC)c1ccc(/C=C2/C(=O)ON=C2C)cc1 | i | 57* | i | i | i
CCCCCCCCCCCCN1[C@@H](CC(=O)OC)c2cc(C(F)(F)F)ccc2S1(=O)=O | i | i | -5.8* | i | i
Cc1nc2ccccn2c1C(=O)NNC(=O)Nc1cccc(C(F)(F)F)c1 | i | i | i | i | i
COc1cc(/C=N/NC(=O)c2ccc(N)cc2)ccc1OC(=O)c1cccc(C)c1 | -8.5* | i | -5.6* | i | i
N#C/C(=C(/O)c1ccc(F)cc1)c1nc2ccccc2s1 | i | 29* | i | i | i
O=C(NC1CCCCC1)c1ccc(CNc2nc(=S)[nH]c3ccccc23)cc1 | i | i | i | i | i
O=C1CC(c2ccc(O)c(O)c2)Oc2c1ccc(O)c2O (stereo not given) | / | i | i | i | /
CC(C)N(C(=S)Nc1cccc(C(F)(F)F)c1)C(C)c1ccccn1 (stereo not given) | i | i | -9.5* | i | i
COc1ccc(N=Cc2[nH]c3ccccc3c2O)cc1 | i | i | i | i | i
O=C(NCCc1ccccc1)NC(Cc1ccccc1)C(=O)O (stereo not given) | i | i | i | i | i
O=C1OC/C(=C(/O)c2ccc(Cl)cc2)C1=O | i | i | i | i | i
CCOC(=O)c1ccccc1NC(=O)COC(=O)c1cc([N+](=O)[O-])ccc1N1CCOCC1 | i | i | i | i | i
COc1cccc(/C=C(\C)C(=O)c2c(C)cc(C)[nH]c2=O)c1OC | i | i | i | i | i
O=C(NCc1ccc(F)cc1)c1cc(C(=O)C2CC2)c[nH]1 | i | i | i | i | i
CC(C)NCC(O)c1ccc2ccccc2c1 (stereo not given) | / | i | i | i | /
SMILES | RGS4 pot | MrgX1 ag | MrgX1 antagonist | MrgX1 allo act | RGS4 block
CCN(CC)CC#CCC(O)(c1ccccc1)c1ccc(Br)cc1 (stereo not given) | -7.8* | i | i | i | i
CCOC(=O)c1sc(N)c(C#N)c1COC(=O)CNC(=O)c1cc(OC)c(OC)c(OC)c1 | i | i | -6.6* | i | i
COc1cc(C2C(C(=O)c3cc4ccccc4o3)=C(O)C(=O)N2CCN2CCOCC2)ccc1OCCC(C)C (stereo not given) | i | / | / | / | i
CC(=O)c1ccc(N=C2C(=O)Nc3ccccc32)cc1 | i | 29* | i | i | i
CN1C(=O)/C(=C/c2ccc(OCc3ccccc3F)cc2)N(C)C1=S | i | i | i | i | i
Cc1sc(-n2c(C)cc(/C=C3\SC(=S)NC3=O)c2C)c(C#N)c1C | -11* | i | -7.4* | i | i
COC1=C(Nc2ccccc2)C(=O)c2ccccc2C1=O | i | i | i | 10* | i
COc1ccc(CCNC(=O)c2ccc3c(c2)NC(=O)C(CSCc2cc(C)ccc2C)N3)cc1OC (stereo not given) | i | 28* | i | i | i
NC(=O)c1ccc(N2CCCCCC2)c([N+](=O)[O-])c1 | i | i | -5.7* | i | i
O=C(Nc1ccccc1-c1ccccc1)NC1CC2CCCC(C1)N2Cc1ccc(F)cc1 (stereo not given) | -10* | i | i | i | i
Nc1ccccc1NC(=O)NC(=O)c1ccccc1 | i | i | i | i | i
COc1ccc(-c2csc(NC(=O)c3ccc(C(C)(C)C)cc3)c2C(=O)O)cc1 | i | i | i | 14* | i
CC1=NNC(=O)C1C(c1cccc(O)c1)C(C#N)C#N (stereo not given) | i | i | i | i | i
Cc1ccc(CNC(=O)c2ccc(OCC(C)C)cc2)n1C | i | i | i | i | i
COc1ccc(CN(N=O)C2CC(=O)N(c3ccc(OC)cc3)C2=O)cc1 (stereo not given) | -10* | i | i | i | i
O=C(c1ccc(COc2ccc(Cl)cc2Cl)o1)N1CCCC1 | -7.6* | i | i | i | i
COc1ccc(C(=O)c2sc(Nc3ccccc3)nc2N)cc1OC | i | i | i | i | i
Cc1c(CCOC(=O)CC23CC4CC(CC(C)(C4)C2)C3)sc[n+]1CC(=O)c1ccccc1 | i | i | i | i | i
COc1ccc(C)cc1NS(=O)(=O)c1ccc2c(c1)CCN2C(C)=O | i | i | i | i | i
CC1CCCN(C(=O)Cc2cn(Cc3cccc(Cl)c3)c3ccccc23)C1 (stereo not given) | -7.4* | i | i | i | i
CN(C(=O)COC(=O)c1cccc(S(=O)(=O)N2CCCCCC2)c1)C1CCS(=O)(=O)C1 (stereo not given) | i | i | i | i | i
N#C/C(=C\c1c(F)cccc1Cl)S(=O)(=O)c1ccccn1 | i | i | i | i | i
CC(C)CN1C(=O)C(=Nc2cccnc2)c2ccccc21 | i | i | i | i | i
CCOC(=O)NC(=O)/C(C#N)=C/c1ccc(N(C)C)cc1 | i | 54* | i | i | i
Cn1c(-c2cccc([N+](=O)[O-])c2)cnc1NCc1cccc([N+](=O)[O-])c1 | i | i | i | i | i
Cc1ccc(NC(=O)NCC2CCN(Cc3cccc(Cl)c3)CC2)c(Cl)c1 | i | i | i | i | i
CCCCCCOC1(c2ccccc2)OC(=O)c2ccccc21 (stereo not given) | -7* | i | i | i | i
CCN(CC)CCCn1c(=S)[nH]c2cc(OC)c(OC)cc2c1=O | i | i | i | i | i
